In brackets after ≈: the same amount, converted by molar mass.
What was measured:
Format in all cases: functional
Saccharomyces cerevisiae = experiment: Antifungal activity against Saccharomyces cerevisiae
How it was run: (§1)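 Yeasts were tested in YPD broth, with amphotericin B as the reference antifungal.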

Escherichia coli = experiment: Antibacterial activity against Escherichia coli ESS K12
How it was run: (§2)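 Broth-based antibacterial test run in LB broth, with puramycin as the reference agent.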

[1] = Antibacterial activity against Staphylococcus albus; how it was run: as §2
Bacillus subtilis = experiment: Antibacterial activity against Bacillus subtilis; how it was run: as §2
Candida albicans = experiment: Antifungal activity against Candida albicans ATCC 90028; how it was run: as §1

Structure (SMILES) | MIC (Saccharomyces cerevisiae) [µg/mL] | MIC (Escherichia coli) [µg/mL] | MIC [1] [µg/mL] | MIC (Bacillus subtilis) [µg/mL] | MIC (Candida albicans) [µg/mL]
C=C[C@@]1(C)CC[C@@H]2C(C)(C)c3cccc4[nH]c5c(c34)[C@@]2(O)[C@]1(C#N)[C@H]1O[C@H]1C5(C)C [AMBIGUINE I ISONITRILE] | 0.312 (≈ 0.775 µM) | 2.5 (≈ 6.21 µM) | 0.078 (≈ 0.194 µM) | 0.312 (≈ 0.775 µM) | 0.39 (≈ 0.969 µM)
C[C@@H]1[C@H](O)[C@@H](C)/C=C/C=C/C=C/C=C/C=C/C=C/C=C/[C@H](O[C@@H]2O[C@H](C)[C@@H](O)[C@H](N)[C@@H]2O)C[C@@H]2O[C@](O)(C[C@@H](O)C[C@@H](O)[C@H](O)CC[C@@H](O)C[C@@H](O)CC(=O)O[C@H]1C)C[C@H](O)[C@H]2C(=O)O [AMPHOTERICIN B] | – | – | – | – | 1.56 (≈ 1.69 µM)
[C-]#[N+][C@@H]1[C@@H]2c3c(C(C)(C)C=C)[nH]c4cccc(c34)C(C)(C)[C@H]2CC[C@]1(C)C=C | 5 (≈ 13.4 µM) | 10 (≈ 26.8 µM) | 0.625 (≈ 1.68 µM) | 1.25 (≈ 3.36 µM) | 6.25 (≈ 16.8 µM)

The next lines start with the values.

MIC (Saccharomyces cerevisiae) [µg/mL] | MIC (Escherichia coli) [µg/mL] | MIC [1] [µg/mL] | MIC (Bacillus subtilis) [µg/mL] | MIC (Candida albicans) [µg/mL] | Structure (SMILES)
0.312 (≈ 0.662 µM) | – | – | – | – | COc1ccc(C[C@H](N)C(=O)N[C@H]2[C@@H](O)[C@H](n3cnc4c(N(C)C)ncnc43)O[C@@H]2CO)cc1 [PUROMYCIN]
– | 0.312 (≈ 0.536 µM) | 0.156 (≈ 0.268 µM) | 2.5 (≈ 4.3 µM) | – | CN[C@@H]1[C@H](O[C@H]2[C@H](O[C@H]3[C@H](O)[C@@H](O)[C@H](N=C(N)N)[C@@H](O)[C@@H]3N=C(N)N)O[C@@H](C)[C@]2(O)C=O)O[C@@H](CO)[C@H](O)[C@H]1O [STREPTOMYCIN]

From ChEMBL document CHEMBL1141423, “Antimicrobial ambiguines from the cyanobacterium Fischerella sp. collected in Israel” (2007)
